ROMK primary = modulates human ROMK potassium channel activity; AID 1918; Tet-inducible ROMK, thallium flux fluorescence; actives lie on both sides; 2% of 130,000 active; P48048; B-score at 10 µM;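 active = signal ratio slope over the read window, or its plate-corrected B-score, at least 3 SD from the plate mean, either direction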;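 also: B-score of the F/F0 ratio slope over 7 to 12 s after thallium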
Diaph inh CS = counter-screen for diaphorase-based assays: diaphorase inhibitors and chemical oxidizers; diaphorase resazurin-to-resorufin fluorescence, NADH, 16 min; bacterial (C. kluyveri) enzyme, not human; inhibition, % at 20 µM; AID 1217; 0.69% of 190,000 active;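 active = primary screen inhibition at 20 µM above a set limit, cut at about 50% in these data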;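 also: plate controls were DMSO with full reaction for no effect and wells lacking NADH for full effect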
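System: Diaphorase enzyme from Clostridium kluyveri | Amount: Enzyme working solution with 0.14 U/mL diaphorase | Benchmarks: No-NADH positive control and DMSO neutral control | Signal: Fluorescence of resorufin formed from resazurin, Ex 544/Em 590 nm | Schedule: 16-min room-temperature incubation before reading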
PMI act = activators of human phosphomannose isomerase; P34949; purified human PMI, coupled resazurin fluorescence, 20 min; hits give high values; 1 = vehicle control, 0 substrate-free wells; activation factor at 20 µM; 0.005% of 190,000 active;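 active = activation factor of 2 or more at 20 µM, relative to plate controls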
Target sequence (P34949 whole entry, looked up): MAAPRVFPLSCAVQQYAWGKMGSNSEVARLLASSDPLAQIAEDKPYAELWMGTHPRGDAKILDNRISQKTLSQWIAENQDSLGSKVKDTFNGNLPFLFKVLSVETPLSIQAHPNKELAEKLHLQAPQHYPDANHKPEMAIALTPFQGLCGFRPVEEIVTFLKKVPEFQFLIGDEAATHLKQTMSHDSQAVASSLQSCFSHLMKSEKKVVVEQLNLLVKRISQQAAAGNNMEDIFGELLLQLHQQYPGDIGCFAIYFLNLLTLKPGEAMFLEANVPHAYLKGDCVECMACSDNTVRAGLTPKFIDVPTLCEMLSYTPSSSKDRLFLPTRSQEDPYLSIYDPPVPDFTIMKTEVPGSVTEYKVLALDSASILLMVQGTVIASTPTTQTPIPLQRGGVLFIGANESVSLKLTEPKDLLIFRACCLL
Diaphorase act = diaphorase activation or chemical reduction counter-screen. Diaphorase/resazurin coupled assay, resorufin fluorescence, 16 min; hits give high values; 1 = vehicle wells, 0 = NADH-free wells. activation factor at 20 µM. 0.005% of 190,000 active;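 active = diaphorase activity raised at least twofold by the compound at 20 µM; inactive = activation factor below 2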
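Material: bacterial diaphorase enzyme (C. kluyveri); amount: enzyme 0.07 U/mL final; reagent: NADH substrate 0.114 mM plus resazurin dye 0.1 mM, final; doses: single compound dose of 20 µM, 1% DMSO final; timing: 16 min enzyme reaction, ambient temperature; measured by: fluorescence of resorufin, 544 nm excitation, 590 nm emission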
PMI act satM6P = increases human PMI activity with near-saturating mannose 6-phosphate | activation factor at 20 µM | coupled PMI enzyme assay, resazurin fluorescence, 20 min; hits give high values; 1 = untreated enzyme, 0 = substrate-free blank | 0.34% of 190,000 active | AID 1216 | P34949;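 active = activation factor of 2 or more at 20 µM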
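Material: human phosphomannose isomerase with PGI, G6PDH, diaphorase coupling enzymes / Reagent: Man-6-P substrate 1.0 mM / Dosing: single compound dose of 20 µM, 1% DMSO final / Incubation: enzyme reaction with compound 20 min at room temperature / Signal: resorufin fluorescence (Ex 544/Em 590 nm) from resazurin via diaphorase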
G6PDH CS = counter-screen for G6PDH assay hits: L. mesenteroides G6PDH inhibition | AID 1020 | inhibition, % at 5 µM | Purified L. mesenteroides G6PDH, diaphorase/resazurin coupled fluorescence, 45 min | 0.12% of 200,000 active; in the data active = inhibition above about 50%
The depositor's hits bear a star; · = no result given. An excerpt weighted towards active compounds, which were near 2.2% of everything screened.

SMILES	ROMK primary	Diaph inh CS	PMI act	Diaphorase act	PMI act satM6P	G6PDH CS
CCOc1ccc(NC(=S)N=Nc2c(O)[nH]c3ccccc23)cc1	1.2*	14	1	0.9	1.2	-7
CC(=O)/C(=N\Nc1ccc(C)cc1)N1CCOCC1	·	-1	1.5	1	2.6*	4
CCCCCCC1CC(=O)NC(=O)N1 (centres undefined)	1.3	·	·	·	·	·
C/C(N)=C(/C#N)C(=O)COC(=O)CNC(=O)c1ccc(Cl)cc1Cl	0.66	1	1.1	1	1	2
Cc1ccc(OCC(=O)Nc2ccccc2N2CCCC2)c(C)c1	0.55	·	·	·	·	14
O=C(/C=C/c1ccc(Cl)c([N+](=O)[O-])c1)Nc1ccc(N2CCCC2)cc1	0.49	7	1	0.9	0.9	-3
CCOC(=O)N1CCC2(CC1)C(C#N)=C(N)Oc1c2c(C)nn1-c1cccc(Cl)c1	·	17	1.5	0.8	2*	-1
Cc1ccccc1OCCCC(=O)Nc1nncs1	0.21	-3	1	1	1	15
COc1cc(C2C3=C(CCCC3=O)Nc3[nH]n(-c4ccccc4)c(=O)c32)ccc1OC(C)=O (centres undefined)	-0.63	1	1.6	1	2*	7
O=C(O)CCC(=O)Nc1nnc(C(F)(F)F)s1	·	17	1	0.8	1	4
CCCCCNC(=O)c1ccc2c(=O)[nH]c3c(C(=O)NCC4CCCO4)sc(=S)n3c2c1 (centres undefined)	-0.0087	65*	0.9	0.4	0.9	-2
O=C(O)c1ccccc1C(=O)NNc1ccc(Cl)cc1	·	4	1.6	1	2.4*	2
Cc1c(NC(=S)N/N=C/C=C/c2ccc([N+](=O)[O-])cc2)c(=O)n(-c2ccccc2)n1C	0.7	21	1.5	0.8	2.1*	3
O=C(CCc1nnc(-c2ccccc2)o1)NCc1cc(F)ccc1F	0.69	2	1	1	0.9	7
COc1ccc(C(=O)ON=C2CCN(c3ccc([N+](=O)[O-])cc3)CC2)cc1	·	11	0.9	0.9	0.9	-7
CC1=C(C(=O)OCC2CCCO2)C(c2ccc(C)cc2)C2=C(CC(C)(C)CC2=O)N1 (centres undefined)	-0.45	0	1	1	1.1	13
CCOc1ccccc1N1CSC2=C(C#N)C(c3c(OC)ccc4ccccc34)CC(=O)N2C1 (centres undefined)	·	67*	0.4	0.3	0.3	42
CCOc1ccc(C(=O)NCCC2=CCCCC2)cc1OCC	0.9	13	0.9	0.9	0.9	6
COc1ccc(C=Nc2ccc3[nH]ncc3c2)c(O)c1	-0.019	66*	0.5	0.3	0.4	40
S=C1Nc2ccccc2Sc2ccc(Cl)cc21	1.5	-7	1	1.1	1	7
CCc1nc2c(c(=O)c3ccccc3n2C)c(=O)n1-c1ccc(F)cc1	·	74*	0.9	0.3	0.9	-1
O=C(/C=C/c1ccccc1Cl)c1ccccc(=O)c1O	-4.2*	22	1.3	0.8	1.5	-2
CC(=O)N(Cc1ccc(F)cc1)C1=C(NCc2ccccc2)C(=O)c2ccccc2C1=O	-2.3	34	1.1	0.7	1.3	51*
Cc1cc2c(c(SCC(=O)Nc3ccc(C)c(C)c3)n1)C(=O)OC2	-1.4	-19	1.2	1.2	1.1	7
COc1cc(CNC(C)C)c(Br)cc1OC1CCCC1	0.22	16	0.9	0.8	0.9	15
SMILES	ROMK primary	Diaph inh CS	PMI act	Diaphorase act	PMI act satM6P	G6PDH CS
O=C(Cn1nnc2ccccc21)N/N=C/c1ccco1	·	17	0.8	0.8	0.9	-3
Cc1ccc(C(=O)NNC(=O)c2ccco2)cc1	-0.74	10	0.9	0.9	0.9	6
Cc1ccc(Nc2c([N+](=O)[O-])ccc3c2=NC2(CCCCC2)N=3)cc1	-0.1	51*	0.7	0.5	0.5	10
CC(=O)c1ccc2noc(-c3ccc(C)cc3)c2c1	-1.5	3	1.9	1	2*	2
Cn1c(SCC(=O)Nc2nc(C(C)(C)C)cs2)nnc1C1CC1	-0.49	14	0.9	0.9	1	9
C=CCNC(=S)Nc1sc2c(c1C#N)CCCC2	0.37	22	1	0.8	1	2
CC(C)N(CC#CCC1(O)c2ccccc2-c2ccccc21)CCO	·	60*	0.6	0.4	0.7	17
Cc1ccc(/C=C2\SC(=S)N(C(Cc3ccccc3)C(=O)O)C2=O)cc1 (centres undefined)	-3*	22	0.9	0.8	0.8	-11
COc1cc(OC)c2c(=O)cc(-c3ccccc3)oc2c1	·	55*	1	0.4	1	8
O=C(O)C(O)Cc1c[nH]c2ccccc12 (centres undefined)	1.3	4	1.1	1	1.1	2
CC(C)(C)n1nc2c(c1NC(=O)c1cc3ccccc3o1)CS(=O)(=O)C2	1.1	-6	1.2	1.1	1.1	9
CCCS(=O)(=O)c1c(S(=O)(=O)CCC)c2ccc(C(N)=O)cn2c1C(=O)OC	0.2	20	1.1	0.8	1.1	8
COc1cc2c(c3oc(-c4ccccc4)cc(=O)c13)C=CC(C)(C)O2	·	82*	1	0.2	1	23
CCN(C(=O)c1cc2cc3ccc(C)cc3nc2o1)c1ccc(OC)cc1	·	60*	0.8	0.4	0.8	-45
Cc1cc(C=O)c(C)n1-c1ccc(N2CCOCC2)cc1	·	7	1	0.9	0.9	14
COc1ccccc1N1CCN(C(=O)CN(C)S(=O)(=O)c2cc(C)ccc2OC)CC1	0.31	24	0.9	0.8	0.9	16
N#Cc1c(-c2cccs2)nc(SCc2ccc(Cl)cc2)[nH]c1=O	3.6*	39	0.7	0.6	0.8	20
CC1=CC(=O)c2ccccc2C1=O	·	-22	1.6	1.2	1.1	61*
Cc1nc2c(C(=O)NCCc3ccccc3Cl)c[nH]n2c(=O)c1Cl	0.23	65*	1	0.4	1.1	0
CCS(=O)(=O)n1nc(-c2ccco2)nc1N	-0.12	12	0.9	0.9	0.9	16
COc1cc(Cl)c(C)cc1NC(=O)c1ccc(S(C)(=O)=O)cc1	-0.05	6	1.1	0.9	1.1	1
O=C(O)/C=C/C(=O)Nc1ccc2c(c1)NC(=O)CO2	0.22	61*	0.4	0.4	0.3	7
Oc1ccc(CN2CCCc3ccccc32)c2cccnc12	0.34	77*	0.5	0.2	0.5	-14

Screening results from PubChem.
